Test results taken from PubChem BioAssay AID588420 (The Scripps Research Institute Molecular Screening Center, 2011).
Activity calls are given as the source filed them.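 Rule for the calls: active = IC50 at or below 1 µM; inactive = the rest.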

Target: Protein-arginine deiminase type-4 (Homo sapiens) (UniProt Q9UM07)
Test: PAD4 enzyme inhibition potency, late-stage follow-up, biochemical, BAEE substrate, citrulline absorbance, 8-point 0-10 µM (AID 588420)
Conditions: recombinant PAD4, BAEE citrulline colorimetric absorbance
Procedure, shortened: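 Assay system: recombinant PAD4 enzyme. Quantity: 0.2 µM PAD4. Probe or stimulus: 10 mM BAEE. Incubation: 15 min preincubation plus 15 min reaction at 37 °C. Measured by: colorimetric citrulline absorbance at 540 nm. Repeats: duplicates.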

Protein-arginine deiminase type-4 (Homo sapiens), sequence (Q9UM07 whole entry, looked up): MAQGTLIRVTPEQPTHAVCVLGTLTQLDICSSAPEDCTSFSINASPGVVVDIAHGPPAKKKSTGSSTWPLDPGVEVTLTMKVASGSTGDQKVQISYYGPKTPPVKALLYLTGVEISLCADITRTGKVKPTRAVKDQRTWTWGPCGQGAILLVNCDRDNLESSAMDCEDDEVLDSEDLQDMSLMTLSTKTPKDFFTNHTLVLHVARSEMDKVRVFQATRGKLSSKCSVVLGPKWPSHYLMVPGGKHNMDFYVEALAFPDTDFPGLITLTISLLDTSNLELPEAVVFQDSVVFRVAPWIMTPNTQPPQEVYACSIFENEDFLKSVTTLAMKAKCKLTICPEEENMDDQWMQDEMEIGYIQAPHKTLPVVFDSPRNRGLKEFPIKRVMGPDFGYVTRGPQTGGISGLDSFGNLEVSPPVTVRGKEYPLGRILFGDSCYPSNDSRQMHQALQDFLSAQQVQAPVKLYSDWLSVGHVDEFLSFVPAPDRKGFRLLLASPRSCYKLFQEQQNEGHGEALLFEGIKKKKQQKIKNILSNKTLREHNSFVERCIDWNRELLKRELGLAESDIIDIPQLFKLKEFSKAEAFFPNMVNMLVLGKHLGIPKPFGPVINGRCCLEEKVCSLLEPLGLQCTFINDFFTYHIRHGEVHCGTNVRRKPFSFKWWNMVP

IC50: inactive
SMILES: COC1=CC(=O)c2nc(C#N)ccc2C1=O
